Laboratory results: the array DNA melting data of Ke et al. (doi:10.1101/2024.01.08.574731)

Tests used:
[1] = folding enthalpy; higher = less favourable; fluorescence melt of hairpins on a sequencing array, two-state fit; conditions: sodium 0.088 M
How it was run: (§1)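 Library hairpins on a sequenced MiSeq flow cell carried annealed Cy3 and quencher oligos, and their Cy3 fluorescence was imaged in 50 mM Na-HEPES pH 8.0 with 25 mM NaCl, in 2.5 °C steps up to 60 °C. Signals were normalised to Cy3 before quenching and to control constructs. Melting temperature and folding enthalpy were obtained from bootstrapped two-state fits, combined by inverse-variance weighting across four replicates, and the fitted temperatures were then raised by 9.35 °C to match UV melts.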

[2] = melting temperature; fluorescence melt of hairpins on a sequencing array, two-state fit, raised by 9.35 °C to match UV melts; conditions: sodium 0.088 M
How it was run: as §1

Row | Sequence | folding enthalpy [1] | Tm [2]
1 | GTAGAGGGAAACCTCCAC ((.((((....)))).)) | -16.7 kcal/mol | 31.2 °C
2 | GCATAGGGAAACCTATAC (.(((((....))))).) | -14.4 kcal/mol | 27.8 °C
3 | GCCGTACGAAAGTATGGC (((.(((....))).))) | -42.8 kcal/mol | 61.4 °C
4 | GGTATCGGAAACGGTATC (.((.((....)).)).) | -26.1 kcal/mol | 30.9 °C
5 | GCAACACGAAAGTGTGC (((.(((....)))))) | -19 kcal/mol | 60.2 °C
6 | GTACACCGAAAGGTATAC (((.(((....))).))) | -22.3 kcal/mol | 39.1 °C
7 | GCCAGGCGAAAGCTTTGC ((.(.((....)).).)) | -11.5 kcal/mol | 33.4 °C
8 | GATCGACCTATCGATC ((((((....)))))) | -38.9 kcal/mol | 51 °C
9 | GTGACTCGAAAGAGCCAC (((.(((....))).))) | -38.2 kcal/mol | 54.5 °C
10 | GATCCTCAATAGGATC ((((((....)))))) | -34.2 kcal/mol | 49.5 °C
11 | GATCCGAATTCGGATC ((((((....)))))) | -43.3 kcal/mol | 60.2 °C
12 | GCGGTGACGAAAGTCCGC (((..(((....)))))) | -30.8 kcal/mol | 57.2 °C
13 | GTCAACGAAAGTTATGAC ((((((....)))..))) | -20.5 kcal/mol | 33.1 °C
14 | GCTGTGGGAAACCATAGC (((.(((....))).))) | -22.3 kcal/mol | 50 °C
15 | GACCGCGAAAGCGCCGTC ((((((....)))..))) | -14.1 kcal/mol | 36.6 °C
16 | GCGCTCGAAAGAGGCCGC ((((((....)))..))) | -16.5 kcal/mol | 47.5 °C
17 | GATCTTAAGGAAGATC ((((((....)))))) | -23.1 kcal/mol | 39.1 °C
18 | GATTTCCGAAAGGAATC (((.(((....)))))) | -16.4 kcal/mol | 42.9 °C
19 | GCGTTAACACGC ((((....)))) | -20.1 kcal/mol | 49.1 °C
20 | GGCAGAGGAAACTCTACC ((.((((....)))).)) | -23.8 kcal/mol | 38.3 °C
21 | CGGTCGGAAACGAACCG ((((((....))).))) | -33.3 kcal/mol | 51.6 °C
22 | GATCTGGGCTCAGATC ((((((....)))))) | -39.3 kcal/mol | 52.8 °C
23 | GCTCCGCGAAAGCTCAGC (((..((....))..))) | -9.77 kcal/mol | 27.2 °C

Row | Sequence | folding enthalpy [1] | Tm [2]
24 | GAAATCCGAAAGGACTTC (((.(((....))).))) | -29.8 kcal/mol | 37.6 °C
25 | GGTGTGCGAAAGCAAACC (((.(((....))).))) | -35.5 kcal/mol | 56 °C
26 | GTCCAGGCGAAAGCCGAC (((..(((....)))))) | -9.61 kcal/mol | 37 °C
27 | GGCCGTGCGAAAGCAGCC (((..(((....)))))) | -16.3 kcal/mol | 46.6 °C
28 | GATCACGCAGGTGATC ((((((....)))))) | -39.6 kcal/mol | 64.2 °C
29 | GCTGAATCGAAAGATAGC (((..(((....)))))) | -17.3 kcal/mol | 31.9 °C
30 | GATCTTATTAAGATC ((((((...)))))) | -34 kcal/mol | 45 °C
31 | GGTAACGAAAGTTAGACC ((((((....)))..))) | -13 kcal/mol | 33.6 °C
32 | GTCATCGAAAGATTAGAC ((((((....)))..))) | -14 kcal/mol | 32.2 °C
33 | GATCGCGTGGGCGATC ((((((....)))))) | -30.8 kcal/mol | 68.2 °C
34 | GTGGATGGAAACATCTAC ((.((((....)))).)) | -31 kcal/mol | 46.8 °C
35 | GGTTTTGCGAAAGCAACC (((..(((....)))))) | -11.9 kcal/mol | 30.2 °C
36 | GATCTCAGTCGAGATC ((((((....)))))) | -35.1 kcal/mol | 54.1 °C
37 | GCTGAGACGAAAGTCAGC (((..(((....)))))) | -21.4 kcal/mol | 49.1 °C
38 | GGACCGGGAAACCGATCC (((.(((....))).))) | -35.7 kcal/mol | 48 °C
39 | GATCTAAAGTTAGATC ((((((....)))))) | -26.1 kcal/mol | 36.7 °C
40 | GTTGGTGGAAACACCAGC (.(((((....))))).) | -21.5 kcal/mol | 50.6 °C
41 | CAGTCGAAAGACTG (((((....))))) | -27.2 kcal/mol | 61.4 °C
42 | GGCACACGAAAGTGGCC (((.(((....)))))) | -23.2 kcal/mol | 62.2 °C
43 | GATCTTAGACAAGATC ((((((....)))))) | -30.2 kcal/mol | 37.3 °C
44 | GAGTGAACGAAAGTTCTC (((..(((....)))))) | -11.3 kcal/mol | 29.9 °C
45 | GATCAATAATTTGATC ((((((....)))))) | -34.8 kcal/mol | 43.2 °C
46 | GGGCACCGAAAGGTTCCC (((.(((....))).))) | -32.4 kcal/mol | 52.5 °C

Row | Sequence | folding enthalpy [1] | Tm [2]
47 | GTTGCCGAAAGGCAAAC ((((((....))).))) | -11.6 kcal/mol | 58 °C
48 | GCTCTTCCGAAAGGAAGC (((..(((....)))))) | -9 kcal/mol | 37.2 °C
49 | GCTCCCGAAAGGGCGAGC ((((((....)))..))) | -16.3 kcal/mol | 47.9 °C
50 | GAGAAGCGAAAGCTGCTC (((.(((....))).))) | -27.4 kcal/mol | 58.1 °C
51 | GTTGGGGGAAACTCCGAC ((.((.(....).)).)) | -25.9 kcal/mol | 41.6 °C
52 | GCCCGCGAAAGCGTCGGC ((((((....)))..))) | -17.9 kcal/mol | 56.5 °C
53 | GAATCGGGAAACCGATCC (.(((((....))))).) | -15.6 kcal/mol | 39 °C
54 | GCCAAGCGAAAGCTCAGC ((..(((....)))..)) | -13.6 kcal/mol | 37.3 °C
55 | GTCTACGAAAGTATGAC ((((((....))).))) | -23.8 kcal/mol | 42.3 °C
56 | GCCTTCGAAAGAACAGGC ((((((....)))..))) | -26.7 kcal/mol | 40.9 °C
57 | GGAGTTGCGAAAGCATCC (((..(((....)))))) | -12.7 kcal/mol | 32.5 °C
58 | GACGGAGAAATCCGTC ((((((....)))))) | -38.5 kcal/mol | 59.1 °C
59 | GCACTGACGAAAGTCTGC (((..(((....)))))) | -14.3 kcal/mol | 38.1 °C
60 | CGAAACGGAAACGTCTCG (((.(((....))).))) | -27.3 kcal/mol | 39 °C
61 | GCCATACGAAAGTAGGGC (((.(((....))).))) | -38 kcal/mol | 60.5 °C
62 | GCTATCGAAAGATGCAGC ((((((....)))..))) | -18.3 kcal/mol | 35.8 °C
63 | GCGAATATTCGC ((((....)))) | -33.5 kcal/mol | 50.7 °C
64 | GGGCGAACGAAAGTTCCC (((..(((....)))))) | -15.4 kcal/mol | 45.2 °C
65 | GGCGTCGGAAACAACGCC (((((.(....).))))) | -40.6 kcal/mol | 55.2 °C
66 | GATCCGCCATCGGATC ((((((....)))))) | -37 kcal/mol | 57.4 °C
67 | GTATGGGGAAACCCATGC (.(((((....))))).) | -20.9 kcal/mol | 49 °C
68 | CGCCACGGAAACGTTGCG (((.(((....))).))) | -33.4 kcal/mol | 51.1 °C
69 | GTTTTGGAAACAAAAC ((((((....)))))) | -31.6 kcal/mol | 49.3 °C

Row | Sequence | folding enthalpy [1] | Tm [2]
70 | GCCGACGAAAGTCGAGGC ((((((....)))..))) | -16.5 kcal/mol | 59.5 °C
71 | GTCCGTCGAAAGACAGAC (((.(((....))).))) | -22.3 kcal/mol | 47 °C
72 | GCCTCGGGAAACTGAGGC (((((.(....).))))) | -37.1 kcal/mol | 59.4 °C
73 | GCAGAAGGAAACTCCTGC ((((.((....)).)))) | -20.9 kcal/mol | 40.1 °C
74 | GGTGGTGGAAACGTCACC ((((..(....)..)))) | -23.4 kcal/mol | 44.5 °C
75 | GCGGCGCGAAAGCACAGC ((.(.((....)).).)) | -29.9 kcal/mol | 63.7 °C
76 | GTATGCCGAAAGGCGTAC (((.(((....))).))) | -26.2 kcal/mol | 63.4 °C
77 | GAGCTTGGAAACAGGCTC ((((.((....)).)))) | -45 kcal/mol | 49.3 °C
78 | GACGCCGAAAGGCTGTC ((((((....))).))) | -18.4 kcal/mol | 56.9 °C
79 | GAAGGTGGAAACATCTTC ((((.((....)).)))) | -30.8 kcal/mol | 41.6 °C
80 | GGTGCCCGAAAGGGACC (((.(((....)))))) | -21.5 kcal/mol | 58.1 °C
81 | GGTTACCGAAAGGTTACC (((.(((....))).))) | -30.3 kcal/mol | 52.6 °C
82 | GCGGCTGCCGC ((((...)))) | -31.2 kcal/mol | 57.1 °C
83 | GTCGTAGGAAACTGTGAC (((..((....))..))) | -16.6 kcal/mol | 30.8 °C
84 | GTTTGCCGAAAGGCCAAC (((.(((....))).))) | -20.9 kcal/mol | 41.5 °C
85 | GCACTCGAAAGAGCATGC ((((((....)))..))) | -14.4 kcal/mol | 35.2 °C
86 | GATAACGGAAACGTTGTC ((.((((....)))).)) | -28 kcal/mol | 45.8 °C
87 | GCTCGGCGAAAGCTCAGC (((..((....))..))) | -11.9 kcal/mol | 44.7 °C
88 | GGAAGCGGAAACACTTCC (((((.(....).))))) | -32.9 kcal/mol | 44.3 °C
89 | GATCAAACCCTTGATC ((((((....)))))) | -33.4 kcal/mol | 42.7 °C
90 | GATCATTCTATGATC ((((((...)))))) | -33.7 kcal/mol | 50.7 °C
91 | GTATAGTCGAAAGACTAC (((..(((....)))))) | -11.9 kcal/mol | 32.6 °C
92 | GGCAAGGAAACTTGCC ((((((....)))))) | -37 kcal/mol | 64.7 °C
